Measured values published in ChEMBL document CHEMBL2203129, “Structure-activity relationship studies of naphthol AS-E and its derivatives as anticancer agents by inhibiting CREB-mediated gene transcription” (Bioorg Med Chem, 2012).
Activity calls are given as the source filed them. The calls are words filed in the database; no cut-off is given here.

Columns and labels:
[1] = tested on: MDA-MB-468; assay: Growth inhibition of human MDA-MB-468 cells after 72 hrs by MTT assay; type: functional; conditions: MDA-MB-468, 72 h
[2] = tested on: MDA-MB-231; assay: Growth inhibition of human MDA-MB-231 cells after 72 hrs by MTT assay; type: functional; conditions: MDA-MB-231, 72 h
[3] = tested on: MCF7; assay: Growth inhibition of human MCF7 cells after 72 hrs by MTT assay; type: functional; conditions: MCF7, 72 h
[4] = tested on: A549; assay: Growth inhibition of human A549 cells after 72 hrs by MTT assay; type: functional; conditions: A549, 72 h
[5] = Inhibition of CREB-mediated gene transcription in human HEK293T cells by renilla luciferase reporter assay; type: cell-based; conditions: HEK-293T
Outline: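 HEK 293T cells transfected with pCRE-RLuc, replated after 3 h and attached overnight; compound added, then forskolin (final 10 µM) 30 min later; 5 h at 37 °C.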

[6] = Inhibition of KIX domain of CBP interaction with KID domain of CREB after 20-24 hrs by Renilla luciferase complementation assay
Outline: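 RLucC-KIX (20 ng) and KID-RLucN lysate (1.0 µg) per reaction in Renilla lysis buffer with compound, incubated at 4 °C for 20–24 h; residual luminescence read with benzyl-coelenterazine in PBS pH 7.4.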

[7] = tested on: A549; assay: Inhibition of CREB in human A549 cells assessed as reduction in VEGF level at 2.5 to 10 uM after 24 hrs by ELISA; type: cell-based
Outline: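 A549 cells treated in duplicate for 24 h; VEGF in culture medium measured by ELISA and normalized to medium protein concentration; one-way ANOVA.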

[8] = tested on: A549; assay: Inhibition of CREB in human A549 cells assessed as reduction in Bcl-2 protein expression at 5 to 10 uM after 48 hrs by Western blot analysis; type: cell-based
Outline: (§1)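 Exponentially growing A549 cells treated 48 h; washed in cold PBS, lysed in NP-40 buffer (50 mM Tris pH 8.0, 5 mM EDTA, 150 mM NaCl, 1 mM DTT, 0.5% NP-40) with 8 M urea. Equal protein on 10% SDS-PAGE, PVDF transfer, antibody detection; GAPDH loading control.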

[9] = tested on: HFF; assay: Cytotoxicity against human HFF cells assessed as effect on cell viability at 5 to 10 uM after 48 hrs by trypan blue exclusion assay; type: cell-based
Outline: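 HFF cells (maintained in DMEM, 10% FBS, 37 °C, 5% CO2) exposed to increasing compound concentrations in triplicate for 48 h; live cells counted by trypan blue exclusion.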

[10] = tested on: HMEC; assay: Cytotoxicity against HMEC assessed as effect on cell viability at less than or equal to 10 uM after 48 hrs by trypan blue exclusion assay; type: cell-based; conditions: human
Outline: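 HMEC grown in MEGM complete medium, switched to DMEM with 10% FBS and penicillin/streptomycin on the day of treatment; compound added at various concentrations, triplicate, 48 h at 37 °C, 5% CO2. Live cells counted by trypan blue exclusion; one-way ANOVA.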

[11] = tested on: MCF7; assay: Cytotoxicity against human MCF7 cells expressing wild type CREB assessed as reduction in cell proliferation at 0.5 to 10 uM after 48 hrs by MTT assay; type: functional, cell-based
Outline: (§2)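 MCF-7 cells stably transfected with Flag-tagged VP16-CREB (G418 2 mg/mL selection; expression checked by anti-FLAG blot) alongside parental MCF-7. Compound at indicated concentrations in triplicate for 48 h; live cells quantified with MTT reagent; Student's t-test.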

[12] = tested on: MCF7; assay: Cytotoxicity against human MCF7 cells expressing VP16-CREB mutant assessed as effect on cell proliferation at 0.5 to 10 uM after 48 hrs by MTT assay; type: functional, cell-based; outline: as §2
[13] = tested on: A549; assay: Induction of apoptosis in human A549 cells assessed as necrotic cells at 10 uM after 48 hrs by Annexin V-FITC/PI staining based flow cytometry (reference value: 1.5%); type: functional
[14] = tested on: A549; assay: Induction of apoptosis in human A549 cells assessed as late apoptotic cells at 10 uM after 48 hrs by Annexin V-FITC/PI staining based flow cytometry (reference value: 2.98%); type: functional
[15] = tested on: A549; assay: Induction of apoptosis in human A549 cells assessed as early apoptotic cells at 10 uM after 48 hrs by Annexin V-FITC/PI staining based flow cytometry (reference value: […]); type: functional
[16] = tested on: A549; assay: Induction of apoptosis in human A549 cells assessed as viable cells at 10 uM after 48 hrs by Annexin V-FITC/PI staining based flow cytometry (reference value: 91.6%); type: functional; conditions: A549, 48 h, read-out: Activity
[17] = tested on: A549; assay: Induction of apoptosis in human A549 cells assessed as necrotic cells at 7.5 uM after 48 hrs by Annexin V-FITC/PI staining based flow cytometry (reference value: 1.5%); type: functional
[18] = tested on: A549; assay: Induction of apoptosis in human A549 cells assessed as late apoptotic cells at 7.5 uM after 48 hrs by Annexin V-FITC/PI staining based flow cytometry (reference value: 2.98%); type: functional
[19] = tested on: A549; assay: Induction of apoptosis in human A549 cells assessed as early apoptotic cells at 7.5 uM after 48 hrs by Annexin V-FITC/PI staining based flow cytometry (reference value: […]); type: functional
[20] = tested on: A549; assay: Induction of apoptosis in human A549 cells assessed as viable cells at 7.5 uM after 48 hrs by Annexin V-FITC/PI staining based flow cytometry (reference value: 91.6%); type: functional; conditions: A549, 48 h, read-out: Activity
[21] = tested on: A549; assay: Induction of apoptosis in human A549 cells assessed as necrotic cells at 5 uM after 48 hrs by Annexin V-FITC/PI staining based flow cytometry (reference value: 1.5%); type: functional
[22] = tested on: A549; assay: Induction of apoptosis in human A549 cells assessed as late apoptotic cells at 5 uM after 48 hrs by Annexin V-FITC/PI staining based flow cytometry (reference value: 2.98%); type: functional
[23] = tested on: A549; assay: Induction of apoptosis in human A549 cells assessed as early apoptotic cells at 5 uM after 48 hrs by Annexin V-FITC/PI staining based flow cytometry (reference value: […]); type: functional
[24] = tested on: A549; assay: Induction of apoptosis in human A549 cells assessed as viable cells at 5 uM after 48 hrs by Annexin V-FITC/PI staining based flow cytometry (reference value: 91.6%); type: functional; conditions: A549, 48 h, read-out: Activity
[25] = tested on: A549; assay: Induction of apoptosis in human A549 cells assessed as PARP cleavage at 5 to 10 uM after 48 hrs by Western blot analysis; type: functional, cell-based; outline: as §1
[26] = molecular target: Cellular tumor antigen p53 (Homo sapiens) (UniProt P04637); assay: Inhibition of p53 in human A549 cells assessed as effect on p21 gene expression at 1 to 10 uM after 4 hrs by quantitative RT-PCR analysis; type: cell-based
Outline: (§3)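 A549 cells treated in duplicate for 4 h; total RNA DNase-treated (37 °C, 30 min), reverse-transcribed with random hexamers; qPCR with SYBR Green normalized to HPRT; one-way ANOVA.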

[27] = tested on: A549; assay: Inhibition of CREB in human A549 cells assessed as reduction in VEGF gene expression at 10 uM after 4 hrs by quantitative RT-PCR analysis; type: cell-based
[28] = tested on: A549; assay: Inhibition of CREB in human A549 cells assessed as reduction in Bcl-2 gene expression at 1 to 10 uM after 4 hrs by quantitative RT-PCR analysis; type: cell-based; outline: as §3
[29] = molecular target: Cellular tumor antigen p53 (Homo sapiens) (UniProt P04637); assay: Inhibition of p53 transfected in HEK293T cells assessed as gene transcription after 5 hrs by Renilla luciferase reporter assay; type: cell-based; conditions: HEK-293T
[30] = molecular target: Cellular tumor antigen p53 (Homo sapiens) (UniProt P04637); assay: Inhibition of p53 in human A549 cells assessed as effect on p21 protein expression at 5 to 10 uM after 48 hrs by Western blot analysis; type: cell-based; outline: as §1

Cellular tumor antigen p53 (Homo sapiens), sequence (P04637 whole entry, looked up): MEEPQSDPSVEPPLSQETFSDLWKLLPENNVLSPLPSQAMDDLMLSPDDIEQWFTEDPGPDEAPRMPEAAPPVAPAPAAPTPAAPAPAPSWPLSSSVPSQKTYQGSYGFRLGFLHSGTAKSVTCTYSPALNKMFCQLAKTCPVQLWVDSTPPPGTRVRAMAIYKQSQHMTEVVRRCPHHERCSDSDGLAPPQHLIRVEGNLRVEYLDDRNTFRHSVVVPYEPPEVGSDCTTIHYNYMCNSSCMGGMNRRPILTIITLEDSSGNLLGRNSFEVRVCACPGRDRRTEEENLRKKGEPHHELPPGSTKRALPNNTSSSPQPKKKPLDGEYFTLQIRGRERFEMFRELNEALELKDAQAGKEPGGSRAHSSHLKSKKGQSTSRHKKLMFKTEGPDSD

## O=C(Nc1ccc(F)cc1)c1cc2ccccc2cc1O
[1]
  GI50: 2.78 µM
[2]
  GI50: 11.4 µM
[3]
  GI50: 4.16 µM
[4]
  GI50: 6.78 µM
[5]
  IC50: 4.86 µM
[6]
  IC50: 1.73 µM

## O=C(Nc1ccccc1Cl)c1cc2ccccc2cc1O
[1]
  GI50: 6.65 µM
[2]
  GI50: 17.2 µM
[3]
  GI50: 2.27 µM
[4]
  GI50: 4.83 µM
[5]
  IC50: 5.72 µM
[6]
  IC50: 5.43 µM

## Nc1ccc(NC(=O)c2cc3ccccc3cc2O)cc1
[1]
  GI50: 57.1 µM
[2]
  GI50: > 100 µM
[3]
  GI50: 28 µM
[4]
  GI50: 51.6 µM
[5]
  IC50: > 50 µM
[6]
  IC50: 25.4 µM

## O=C(Nc1ccc(Cl)cc1)c1cc2ccccc2cc1O
[7]
  inhibition: Active
[8]
  inhibition: Active
[1]
  GI50: 1.46 µM
[2]
  GI50: 2.35 µM
[3]
  GI50: 2.81 µM
[4]
  GI50: 2.9 µM
[5]
  IC50: 2.29 µM
[6]
  IC50: 2.9 µM
[9]
  Activity: Non-toxic
[10]
  Activity: Non-toxic
[11]
  Activity: Active
[12]
  Activity: inactive
[13]
  Activity: 0.58%
[14]
  Activity: 4.2%
[15]
  Activity: 19.4%
[16]
  viability at 10 µM: 75.9%
[17]
  Activity: 1.42%
[18]
  Activity: 2.9%
[19]
  Activity: 10.1%
[20]
  viability at 7.5 µM: 85.6%
[21]
  Activity: 1.36%
[22]
  Activity: 3.06%
[23]
  Activity: 6.5%
[24]
  viability at 5 µM: 89.1%
[25]
  Activity: Active
[26]
  inhibition: inactive
[27]
  inhibition: Active
[28]
  inhibition: Active
[29]
  inhibition: inactive
[30]
  inhibition: inactive

## O=C(Nc1ccncc1)c1cc2ccccc2cc1O
[1]
  GI50: 63.4 µM
[2]
  GI50: 35.5 µM
[3]
  GI50: 15.8 µM
[4]
  GI50: 25 µM
[5]
  IC50: 20.7 µM
[6]
  IC50: 16.3 µM

## O=C(Nc1ccc(O)cc1)c1cc2ccccc2cc1O
[1]
  GI50: 65.3 µM
[2]
  GI50: > 100 µM
[3]
  GI50: 9.52 µM
[4]
  GI50: 28.1 µM
[5]
  IC50: 40.5 µM
[6]
  IC50: 28.2 µM

## COc1ccc(NC(=O)c2cc3ccccc3cc2O)cc1
[1]
  GI50: 79.3 µM
[2]
  GI50: 75.5 µM
[3]
  GI50: 6.55 µM
[4]
  GI50: 85.7 µM
[5]
  IC50: > 50 µM
[6]
  IC50: > 50 µM

## O=C(Nc1ccccn1)c1cc2ccccc2cc1O
[1]
  GI50: 5.69 µM
[2]
  GI50: 44.2 µM
[3]
  GI50: 6.25 µM
[4]
  GI50: 75.8 µM
[5]
  IC50: > 50 µM
[6]
  IC50: 1.69 µM
